Assay [1] concerns PC-3. Nature of the assay: Induction of cell cycle arrest in human PC3 cells assessed as accumulation in S phase at 1 uM after 24 hrs by […]propidium iodide based flow cytometric analysis (reference value: 21 to 31.6 %). It is filed as functional.
Assay [2] relates to PC-3M. Nature of the assay: Induction of paraptosis in human PC3M-lluc-C6 cells xenografted in athymic Balb/c mouse at 15 mg/kg, ip administered every 2 days for 18 days by H and E staining based method. Type of assay: functional, organism-based. In outline: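 Subcutaneous PC3M-luc-C6 xenografts (5 × 10^6 cells) were grown in 6-week male athymic BALB/c-nu mice. Groups of n = 5 received 15 mg/kg i.p. every 2 days from ~0.1 cm3 tumor volume, with a vehicle group. Excised tumor tissue was examined by H&E staining for vacuoles.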
Background: In xenograft studies the graft and the host belong to different species.

Assay [3] concerns PC-3. Briefly: Induction of apoptosis in human PC3 cells assessed as viable cells at 0.5 uM after 24 hrs by Annexin V-FITC/propidium iodide based flow cytometric analysis (reference value: 95.4 %). Type of assay: functional. Conditions: PC-3, 24 h, read-out: Activity. In outline:
(§1)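 PC3 cells exposed to 0.5, 1 or 2 μM for 24 h, then stained with Annexin V-FITC and PI and analyzed by FACSCalibur flow cytometry. Populations assigned as necrotic (Annexin V−/PI+), late apoptotic (double positive), normal (Annexin V−/PI−) and early apoptotic (Annexin V+/PI−). DMSO vehicle control.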
A general note: In flow cytometry, cells or beads pass a laser one at a time.

In assay [4] the test system is PC-3M. Briefly: Induction of ER stress i in human PC3M-lluc-C6 cells xenografted in athymic Balb/c mouse assessed as increase in GRP78 protein levels at 15 mg/kg, ip administered every 2 days for 18 days by Western blot and immunohistochemical staining method. Type of assay: functional, organism-based. In outline:
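Tumor tissue from PC3M-luc-C6 xenografts in BALB/c-nu mice dosed 15 mg/kg i.p. every 2 days. GRP78 measured by Western blot and by immunohistochemistry (anti-GRP78 1:500 overnight at 4 °C, HRP/DAB, hematoxylin counterstain).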

Assay [5] has as its system PC-3. Briefly: Cytotoxicity in human PC3 cells assessed as reduction in cell viability after 24 hrs in presence of CHX by MTT assay. Type of assay: functional, cell-based. In outline: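 PC3 cells pretreated with 10 μM actinomycin D or 5 μM cycloheximide, then treated with compound for 24 h. Viability by MTT at 570 nm. Vacuolation imaged by phase-contrast microscopy.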

The subject of assay [6] is PC-3. Nature of the assay: Induction of apoptosis in human PC3 cells assessed as late apoptotic cells at 0.5 uM after 24 hrs by Annexin V-FITC/propidium iodide based flow cytometric analysis (reference value: 1.1 %). It is filed as functional. In outline:
as §1

In assay [7] the test system is PC-3. Nature of the assay: Induction of cell cycle arrest in human PC3 cells assessed as accumulation in G0/G1 phase at 1 uM after 24 hrs by […]propidium iodide based flow cytometric analysis (reference value: 43.5 to 62.5 %). Type of assay: functional.
Assay [8] relates to PC-3. Nature of the assay: Induction of ER stress in human PC3 cells assessed as upregulation of CHOP after 24 hrs by Western blot analysis. Type of assay: functional, cell-based. In outline:
(§2)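 PC3 cells in RPMI 1640 with 10% FBS, treated with compound for timed intervals. DMSO vehicle control. Lysis in RIPA buffer, 40 μg protein per lane on SDS-PAGE, transfer to nitrocellulose. Primary antibodies overnight at 4 °C, HRP-secondary 45 min, ECL detection. GAPDH or β-actin used as loading control.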

The subject of a further assay is RWPE-1. Nature of the assay: Cytotoxicity against human RWPE1 cells assessed as cell growth inhibition after 24 hrs by MTT assay. Type of assay: cell-based. Conditions: RWPE-1, 24 h. In outline:
(§3)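 Cells seeded 24 h in RPMI 1640 + 10% FBS. RWPE-1 was kept in K-SFM with bovine pituitary extract and EGF. Cells then exposed to compounds for 24 h at 37 °C, 5% CO2, with DMSO vehicle and docetaxel as positive control. MTT added for 4 h, absorbance read at 570 nm. Triplicate runs, IC50 reported as mean of three experiments.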
In general terms: Tetrazolium dyes change colour on reduction, which living cells bring about.

The test system of assay [9] is PC-3. Nature of the assay: Induction of apoptosis in human PC3 cells assessed as necrotic cells at 1 uM after 24 hrs by Annexin V-FITC/propidium iodide based flow cytometric analysis (reference value: 1.1 %). It is filed as functional. In outline: as §1
For assay [10], the target named is T1, Eukaryotic translation initiation factor 2-alpha kinase 3 (Homo sapiens) (UniProt Q9NZJ5).
T1 sequence (whole entry): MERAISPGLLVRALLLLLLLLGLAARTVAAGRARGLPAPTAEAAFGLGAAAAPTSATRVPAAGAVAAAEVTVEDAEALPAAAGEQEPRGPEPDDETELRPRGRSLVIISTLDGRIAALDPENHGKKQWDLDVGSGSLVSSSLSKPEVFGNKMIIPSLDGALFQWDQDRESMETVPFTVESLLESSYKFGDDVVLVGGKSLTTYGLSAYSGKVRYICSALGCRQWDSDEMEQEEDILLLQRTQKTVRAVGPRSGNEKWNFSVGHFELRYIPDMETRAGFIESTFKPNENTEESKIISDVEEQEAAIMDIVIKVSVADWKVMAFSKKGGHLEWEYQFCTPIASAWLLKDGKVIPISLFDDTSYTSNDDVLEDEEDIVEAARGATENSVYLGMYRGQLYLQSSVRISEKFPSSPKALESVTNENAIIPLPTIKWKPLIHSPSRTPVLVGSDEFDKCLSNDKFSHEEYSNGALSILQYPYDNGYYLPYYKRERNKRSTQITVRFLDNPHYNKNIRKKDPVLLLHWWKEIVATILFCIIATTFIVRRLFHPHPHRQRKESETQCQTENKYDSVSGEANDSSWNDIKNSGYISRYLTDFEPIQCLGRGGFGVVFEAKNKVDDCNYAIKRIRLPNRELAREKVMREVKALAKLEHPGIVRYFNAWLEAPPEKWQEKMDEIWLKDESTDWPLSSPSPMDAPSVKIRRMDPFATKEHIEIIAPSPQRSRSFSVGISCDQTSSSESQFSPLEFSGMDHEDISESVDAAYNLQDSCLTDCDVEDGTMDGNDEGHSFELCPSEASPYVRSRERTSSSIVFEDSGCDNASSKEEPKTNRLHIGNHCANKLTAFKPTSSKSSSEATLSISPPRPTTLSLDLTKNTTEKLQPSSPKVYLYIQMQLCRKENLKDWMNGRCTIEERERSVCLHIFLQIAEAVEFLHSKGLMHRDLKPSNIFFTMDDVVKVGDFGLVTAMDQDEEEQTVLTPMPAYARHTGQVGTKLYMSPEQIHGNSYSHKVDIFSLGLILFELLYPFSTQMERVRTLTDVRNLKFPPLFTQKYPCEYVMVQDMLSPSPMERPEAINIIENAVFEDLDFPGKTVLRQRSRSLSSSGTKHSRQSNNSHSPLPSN
Nature of the assay: Activation of PERK phosphorylation in human PC3 cells after 24 hrs by Western blot analysis. It is filed as cell-based. In outline: as §2

The subject of assay [11] is PC-3. Nature of the assay: Induction of apoptosis in human PC3 cells assessed as viable cells at 2 uM after 24 hrs by Annexin V-FITC/propidium iodide based flow cytometric analysis (reference value: 95.4 %). It is filed as functional. Conditions: PC-3, 24 h, read-out: Activity. In outline:
as §1

The next assay deals with HeLa. Nature of the assay: Cytotoxicity against human HeLa cells assessed as cell growth inhibition after 24 hrs by MTT assay. Type of assay: functional, cell-based. In outline: as §3
Assay [12] relates to PC-3M. Briefly: Antitumor activity against human PC3M-lluc-C6 cells xenografted in athymic Balb/c mouse assessed as tumor volume at 15 mg/kg, ip administered every 2 days for 18 days (reference value: 845.6 +/- 84.3 mm'3). Type of assay: functional.

Active and inactive are the calls of the source. The rule behind the calls is not given here.

As a reminder, the IC50 is the concentration that gives 50% inhibition. Consider `Cc1cc(C)cc(COc2cc3c(cc2OCc2cc(C)cc(C)c2)[C@@H]2C[C@H](O)C[C@@H](C)N2CC3)c1` (racemic), for which the Activity is listed as 10.1 - 20.4% in the assay on PC-3 [1]; 1.2% in the assay with PC-3 [6]; 65.1 - 78% in the assay with PC-3 [7]; 1.6% in the assay on PC-3 [9]; 410.2 mm3 in the assay with PC-3M [12]. In addition, the outcome (in the assay with PC-3M [2]; in the assay with PC-3M [4]; in the assay with PC-3 [8]; in assay [10]) was Active. Also, in the assay on PC-3 [3], the viability at 0.5 µM was found to be 95.3%. The outcome in the assay with PC-3 [5] was inactive. The half-inhibitory concentration (IC50) worked out at 5.06 µM in the assay on RWPE-1 and 1.65 µM in the assay with HeLa. In addition, the viability at 2 µM in the assay with PC-3 [11] came to 40%.

For the origin of these results see ChEMBL document CHEMBL4425094, “Novel Benzo[a]quinolizidine Analogs Induce Cancer Cell Death through Paraptosis and Apoptosis” (J Med Chem, 2016).
